Data taken from ChEMBL document CHEMBL1137742, “Facile synthesis of bis(4,5-dihydro-1H-pyrazole-1-carboxamides) and their thio-analogues of potential PGE(2) inhibitory properties” (Eur J Med Chem, 2009).

Key:
Rattus norvegicus [1] = assay: Antiinflammatory activity in Wister albino rat assessed as inhibition of carrageenan-induced paw edema volume at 50 mg/kg, ip administered 1 hr before carrageenan challenge measured after 4 hrs; format: functional; conditions: route intraperitoneal
How it was run: (§1)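 Wistar albino rats of either sex (pregnant females excluded), 160–190 g, 6 per group. Dosed i.p. in DMSO 1 h before 0.1 ml of 1% carrageenan in saline was injected subcutaneously into the right hind paw; DMSO-only controls. Paw volume was read by plethysmometer at 4 h against the initial volume to give oedema volume and % inhibition of oedema.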

Rattus norvegicus [2] = assay: Antiinflammatory activity in Wister albino rat assessed as inhibition of carrageenan-induced paw edema volume at 10 mg/kg, ip administered 1 hr before carrageenan challenge measured after 4 hrs; format: functional; conditions: route intraperitoneal; how it was run: as §1
Rattus norvegicus [3] = assay: Antiinflammatory activity in Wister albino rat assessed as inhibition of carrageenan-induced paw edema volume at 50 mg/kg, ip administered 1 hr before carrageenan challenge measured after 4 hrs relative to indomethacin; format: functional; parameters: scale not given: the % may be the effect or the level left; conditions: route intraperitoneal; how it was run: as §1
Rattus norvegicus [4] = assay: Antiinflammatory activity in Wister albino rat assessed as inhibition of carrageenan-induced paw edema volume at 20 mg/kg, ip administered 1 hr before carrageenan challenge measured after 4 hrs; format: functional; conditions: route intraperitoneal; how it was run: as §1
Rattus norvegicus [5] = assay: Antiinflammatory activity in ip dosed Wister albino rat assessed as inhibition of carrageenan-induced paw edema volume administered 1 hr before carrageenan challenge measured after 4 hrs; format: functional; how it was run: as §1
Rattus norvegicus [6] = assay: Gastrointestinal toxicity in fasted albino rat assessed ulcer index at 50 mg/kg, po administered for 3 days measured after 1 hr of last dose; format: organism-based; parameters: dose 50 mg/kg, route oral; conditions: in vivo
How it was run: (§2)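 Albino rats of either sex (pregnant excluded), 130–150 g, 6 per group, fasted 18 h. Dosed orally for 3 consecutive days in saline with a few drops of Tween 80. Killed 1 h after the last dose; stomach opened along the greater curvature, rinsed, and mucosa examined at 10× for lesions. Ulcer index computed from % incidence/10, mean ulcer number and severity.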

Rattus norvegicus [7] = assay: Antiinflammatory activity against carrageenan-induced inflammation in albino rat 6-day-old air pouch model assessed as inhibition of PGE2 level at 50 mg/kg, po administered prior to carrageenan challenge measured after 6 hrs; format: functional
How it was run: (§3)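 Male albino rats, 200–250 g, 6 per group. Air pouch raised by subcutaneous dorsal air: 20 ml on day 1, 10 ml two days later, 10 ml on day 5. On day 6, oral dosing in saline with a few drops of Tween 80, then 2 ml of 1% carrageenan in saline into the pouch. Exudate was aspirated 6 h later under ether, frozen at −20 °C, and PGE2 measured by ELISA (pg/ml).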

Rattus norvegicus [8] = assay: Gastrointestinal toxicity in fasted albino rat assessed ulcer index at 10 mg/kg, po administered for 3 days measured after 1 hr of last dose; format: organism-based; parameters: dose 10 mg/kg, route oral; conditions: in vivo; how it was run: as §2
Rattus norvegicus [9] = assay: Antiinflammatory activity against carrageenan-induced inflammation in albino rat 6-day-old air pouch model assessed as inhibition of PGE2 level at 10 mg/kg, po administered prior to carrageenan challenge measured after 6 hrs; format: functional; how it was run: as §3

| SMILES | inhibition in vivo at 50 mg/kg (Rattus norvegicus [1]) | inhibition in vivo at 10 mg/kg (Rattus norvegicus [2]) | Activity (Rattus norvegicus [3]) | inhibition in vivo at 20 mg/kg (Rattus norvegicus [4]) | ED50 (Rattus norvegicus [5]) | UI (Rattus norvegicus [6]) | Activity (Rattus norvegicus [7]) | UI (Rattus norvegicus [8]) | Activity (Rattus norvegicus [9]) |
| --- | --- | --- | --- | --- | --- | --- | --- | --- | --- |
| NC(=S)N1N=C(c2ccccc2)CC1c1ccc(OCCOc2ccc(C3CC(c4ccccc4)=NN3C(N)=S)cc2)cc1 (stereo not given) | 83.5% | 74.4% | 123.7% | 79.5% | 23.1 mg/kg | 18.5 | 83.33 pg/mL | – | – |
| NC(=S)N1N=C(c2ccc(F)cc2)CC1c1ccccc1OCCOc1ccccc1C1CC(c2ccc(F)cc2)=NN1C(N)=S (stereo not given) | 48% | 40.9% | 71.1% | 43.2% | 40.8 mg/kg | 11.51 | 114.67 pg/mL | – | – |
| NC(=S)N1N=C(c2ccccc2)CC1c1ccccc1OCCOc1ccccc1C1CC(c2ccccc2)=NN1C(N)=S (stereo not given) | 24.5% | – | 36.3% | – | – | – | – | – | – |
| Cc1ccc(C2=NN(C(N)=O)C(c3ccccc3OCCOc3ccccc3C3CC(c4ccc(C)cc4)=NN3C(N)=O)C2)cc1 (stereo not given) | 22.7% | – | 33.6% | – | – | – | – | – | – |
| NC(=S)N1N=C(c2cccs2)CC1c1ccccc1OCCOc1ccccc1C1CC(c2cccs2)=NN1C(N)=S (stereo not given) | 67.5% | 59.7% | 100% | 61.6% | 28.8 mg/kg | 14.33 | 96.5 pg/mL | – | – |
| Cc1ccc(C2=NN(C(N)=S)C(c3ccccc3OCCOc3ccccc3C3CC(c4ccc(C)cc4)=NN3C(N)=S)C2)cc1 (stereo not given) | 36.8% | – | 54.5% | – | – | – | – | – | – |
| NC(=S)N1N=C(c2ccc(Cl)cc2)CC1c1ccccc1OCCOc1ccccc1C1CC(c2ccc(Cl)cc2)=NN1C(N)=S (stereo not given) | 55.2% | 50.3% | 81.8% | 53.7% | 34.6 mg/kg | 12.16 | 110.83 pg/mL | – | – |
| Cc1ccc(C2=NN(C(N)=S)C(c3ccc(OCCOc4ccc(C5CC(c6ccc(C)cc6)=NN5C(N)=S)cc4)cc3)C2)cc1 (stereo not given) | 34.7% | – | 51.4% | – | – | – | – | – | – |
| NC(=O)N1N=C(c2ccc(Cl)cc2)CC1c1ccccc1OCCOc1ccccc1C1CC(c2ccc(Cl)cc2)=NN1C(N)=O (stereo not given) | 45.3% | – | 67.1% | – | – | – | – | – | – |
| COc1ccc2c(c1)c(CC(=O)O)c(C)n2C(=O)c1ccc(Cl)cc1 [INDOMETHACIN] | – | 67.5% | – | – | – | – | – | 13.49 | 98.33 pg/mL |
| NC(=O)N1N=C(c2ccccc2)CC1c1ccccc1OCCOc1ccccc1C1CC(c2ccccc2)=NN1C(N)=O (stereo not given) | 43.2% | – | 64% | – | – | – | – | – | – |
| NC(=O)N1N=C(c2ccc(F)cc2)CC1c1ccccc1OCCOc1ccccc1C1CC(c2ccc(F)cc2)=NN1C(N)=O (stereo not given) | 20.8% | – | 30.8% | – | – | – | – | – | – |
